# Results published in the RNAGym collection of RNA variant scans (doi:10.1038/s41586-018-0170-7).
# B1: tRNA (parent)
# chain: GUUCCGUUGGCGUAAUGGUAACGCGUCUCCCUCCUAAGGAGAAGACUGCGGGUUCGAGUCCCGUACGGAACG
# Variants of: B1
# Experiment: yeast fitness, log relative to wild type (ln ratio); higher = fitter; tRNA-Arg(CCU), competitive growth, 37 C, 1 M NaCl
# How it was run: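 Genotype fitness is expressed as the natural log of its generations over those of the wild type. Each pool of the tRNA-Arg(CCU) variant library, carried on a HIS3 centromeric plasmid in BY4742 lacking the chromosomal gene, came from one of two independent transformations and grew 4 generations in SC-HIS at 30 °C before ~6.5 generations (~26.5 h) in SC-HIS 1M NaCl at 37 °C. Generation numbers used OD-scaled log2 output/input frequencies from 125 bp paired-end Illumina sequencing, combined across replicates by inverse-variance weighting.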
row,Variant,yeast fitness (ln)
1,G1A U2G G6U A69G A70U,-0.278
2,G6U C27U A43C C46U C66U A70G,-0.255
3,U2G G6A C27U C46U C66U A70U,-0.01
4,U2C A43C C46U C66U A69G A70U,-0.191
5,U2G G6U C66A A69G A70U,-0.000141
6,G1A U2C G6A C27U C46U A70G,-0.0476
7,U2G G6U C27U C66U C71U,-0.31
8,G6A C46U C66U A70G C71U,-0.229
9,G1A U2C G6U C27U C66A A69G A70G C71U,-0.137
10,U2C G6U A43C C46U C66U A69G A70U C71U,-0.471
11,G1A U2C C27U A69G A70U C71U,-0.351
12,U2C G6U C27U C46U C66A A69G A70G,-0.035
13,U2C C27U A43C C46U C66A C71U,-0.132
14,U2G C46U C66U A70G,-0.11
15,U2C G6U A43C C46U C66A A70U,-0.21
16,C27U C66U A69G A70U,-0.143
17,U2C G6U C27U A69G A70U C71U,-0.354
18,G1A U2C G6U C66A C71U,-0.115
19,U2G G6A C27U C66A A70G,-0.15
20,G6U C27U A43C C46U A70G,-0.248
21,U2G C27U C46U C66A A70U,-0.143
22,U2C A43C A69G,-0.0815
23,C27U A43C C66A A70G C71U,-0.234
24,U2C G6A A43C C66A A69G A70G C71U,-0.218

row,Variant,yeast fitness (ln)
1,G1A U2C G6A C66U C71U,-0.083
2,U2C G6U C27U C46U A70G,-0.0953
3,G1A U2G C66U A69G C71U,-0.254
4,U2C A70U,-0.0103
5,G1A U2G G6U C27U A43C C46U A70G C71U,-0.426
6,G1A G6U A43C C46U A69G A70U,-0.272
7,A70G,-0.00424
8,G1A G6A C27U C46U A69G A70U,-0.24
9,G1A G6A C27U A43C C46U C66U A69G C71U,-0.499
10,G1A U2C G6U C27U A43C C46U C66A A70U C71U,-0.124
11,G1A U2G C27U C46U C66U A70U C71U,-0.434
12,G1A U2C G6U C27U A43C,-0.181
13,G1A U2C G6U C27U A43C C46U C66U A69G A70U C71U,-0.398
14,G1A A43C C46U C66A A69G A70U C71U,-0.36
15,G1A C27U C46U C66U A69G A70U C71U,-0.504
16,G1A U2C C27U A43C C46U A69G A70G,-0.178
17,G1A G6U C46U C66U A69G A70G,-0.205
18,G1A G6U C27U A43C C46U C66U A70U,-0.368
19,G1A U2C C27U A43C C66U A69G A70G C71U,-0.21
20,G6A C27U A43C C46U,-0.084
21,U2C G6A C27U A43C C66U A69G C71U,-0.35
22,U2C A43C C46U C66U A69G A70U C71U,-0.39
23,G1A U2C A43C C66U A69G A70U C71U,-0.279
24,C27U A43C C46U C66U A70U C71U,-0.333

row,Variant,yeast fitness (ln)
1,G1A G6A C27U A43C C66U A70G C71U,-0.323
2,U2G G6A C27U A43C C46U A69G A70U C71U,-0.384
3,G1A U2C A70U C71U,-0.0394
4,G1A C66U C71U,-0.105
5,U2G G6A C27U A43C C66A A70U C71U,-0.473
6,G1A U2C G6U C46U C66A A70G C71U,-0.0251
7,G1A C27U C46U A70G,-0.175
8,G1A C27U A43C A69G A70G C71U,-0.299
9,G6U C27U A43C C46U C66A A70U C71U,-0.357
10,C27U A43C C46U C71U,-0.0385
11,G1A G6U C27U C66A A70G,-0.228
12,G1A C27U A43C C46U C71U,-0.0315
13,U2G C27U C66A A70G C71U,-0.201
14,U2C G6U A43C C46U A70G C71U,-0.278
15,G1A U2G G6U C46U C66A,-0.122
16,G1A U2C C27U C66U A70G C71U,-0.127
17,C27U C46U A70G,-0.029
18,G1A U2G G6A C27U A43C A70G C71U,-0.344
19,G1A U2C A43C C71U,-0.185
20,U2G C27U C46U A69G A70G C71U,-0.169
21,U2C G6U C27U C46U C66A A70U C71U,-0.161
22,G1A G6A A43C C46U A69G C71U,-0.194
23,G6A A43C C46U C66A,-0.0495
24,U2C C27U A43C A70G C71U,-0.0236

row,Variant,yeast fitness (ln)
1,U2G C27U C46U A70U,-0.00918
2,C27U A70G,-0.037
3,G6U A43C C66A A69G A70U,-0.215
4,U2G G6U A43C C46U A69G A70G C71U,-0.223
5,U2C G6U C27U A43C A70G,-0.18
6,U2C G6U C27U A43C A70U,-0.2
7,A43C A70U,-0.0384
8,U2G G6U C27U A70U,-0.397
9,G6A C27U A43C C66U A69G,-0.373
10,U2G G6A C27U A43C A69G A70G C71U,-0.176
11,G6A C27U A43C A70G C71U,-0.304
12,U2G G6U C27U C46U C66U A69G A70G C71U,-0.356
13,U2G G6U A70G C71U,-0.173
14,G1A U2G G6U C46U,-0.0886
15,U2C G6A C46U C66U A70G C71U,-0.00476
16,G1A G6A A43C C46U C66U A70G C71U,-0.338
17,U2G C46U C66U,-0.0936
18,G1A G6U A43C C46U C66A C71U,-0.0191
19,G1A G6U C46U,-0.0505
20,G1A U2G G6U A43C C46U A70U,-0.235
21,G1A U2G G6U A43C C46U A70G,-0.235
22,G6U C27U A70G C71U,-0.368
23,G1A U2C C27U C46U C66U A70U C71U,-0.147
24,G1A U2C G6U C46U,0.0116

row,Variant,yeast fitness (ln)
1,G1A G6A A43C C46U C66U,-0.295
2,U2G G6U C27U C66U A69G A70G C71U,-0.273
3,G1A U2G C46U A70G C71U,-0.166
4,U2C G6A C27U A43C C46U A70U C71U,-0.113
5,G1A U2G G6A A43C C46U C66U A69G A70G,-0.275
6,G1A G6U C66A A70U,-0.0574
7,G1A G6U C27U A70U,-0.232
8,U2C G6U C27U A70U,-0.153
9,U2C G6A C27U C46U C66U C71U,-0.119
10,U2C C27U A43C C66A A70G,-0.0848
11,U2G C27U A43C C46U C66A A69G C71U,-0.34
12,G1A G6A A43C C66A A70U,-0.201
13,A43C C66A A69G A70G C71U,-0.159
14,G6U A43C C46U C66U A69G A70U C71U,-0.42
15,U2C G6A C27U C66U A69G A70G C71U,-0.0741
16,U2C G6A C46U,-0.0163
17,G6U C27U C66U,-0.321
18,A43C C66A C71U,-0.117
19,U2C A43C C46U A69G A70U,-0.144
20,U2C C27U C66A A70G,-0.105
21,U2G G6U C27U A70G C71U,-0.285
22,U2G G6U A43C C66A A70U C71U,-0.43
23,G1A U2G G6U A43C C46U C66U A70U C71U,-0.399
24,G1A G6U C27U C66U,-0.29

row,Variant,yeast fitness (ln)
1,G1A G6U C27U A43C C66U A70G,-0.609
2,G1A U2G C27U A43C C46U C66A A69G C71U,-0.315
3,G1A G6U A43C C46U C66U A70G,-0.261
4,G1A U2G C27U A43C C66U A69G A70G,-0.492
5,G1A U2G C27U C46U A70G,-0.144
6,G1A G6A C27U A43C C66U A69G A70G,-0.383
7,U2C C46U C66U C71U,-0.0488
8,G1A U2G G6A C27U A70U C71U,-0.264
9,G1A U2C A69G A70G C71U,-0.0058
10,G1A U2G G6U C46U A69G A70G C71U,-0.309
11,G1A G6U C27U A43C C66A C71U,-0.498
12,U2G G6A C27U A43C C66U A70U C71U,-0.339
13,G1A G6U C27U A43C C46U C66A,-0.168
14,G1A U2G G6U C27U C66U A70G,-0.357
15,U2G G6A A69G A70G C71U,-0.181
16,U2G G6U A43C A69G C71U,-0.402
17,G6A C27U C66U,-0.0352
18,U2G G6U C66A A69G A70U C71U,-0.726
19,U2C C27U A43C C46U C66U A69G A70G,-0.303
20,U2G C46U A69G A70U C71U,-0.191
21,U2G C46U C66A C71U,-0.0426
22,C27U A43C,-0.0182
23,G1A G6U C27U C66A A69G A70U C71U,-0.223
24,G1A G6U A43C C66A A70G,-0.135

row,Variant,yeast fitness (ln)
1,U2G G6U C27U C66A A69G A70G C71U,-0.25
2,G1A U2C G6A C27U C46U,-0.0428
3,G1A U2C G6U C46U A69G A70G C71U,-0.15
4,U2G G6A C27U A43C C46U C66U A69G A70G C71U,-0.289
5,U2C A43C C66A A70G,-0.0552
6,G1A G6A A43C C46U C66A C71U,-0.26
7,G1A U2C G6U,-0.00557
8,G1A U2G C27U A43C C71U,-0.16
9,U2C A43C C46U A69G A70U C71U,-0.307
10,U2G G6A C46U C66U A69G,-0.163
11,G1A U2C C27U A43C C46U A69G A70G C71U,-0.0168
12,U2C G6A C27U A43C C66U C71U,-0.148
13,U2G G6A C27U A43C A70G C71U,-0.221
14,U2G G6U C27U C66A A69G A70U,-0.0809
15,G1A G6U A43C C46U C66U A69G A70G,-0.389
16,G6A C27U A43C C66A A70U,-0.204
17,U2G G6U A43C C46U A70G C71U,-0.229
18,G1A G6A A43C C46U C66U A69G A70G C71U,-0.274
19,U2C G6A C27U C66U A70G,-0.0339
20,G1A U2G C27U A43C C46U A69G A70U,-0.161
21,U2G C27U C46U C66U A70G C71U,-0.175
22,G1A U2C G6U A43C C46U A69G A70U C71U,-0.343
23,G1A G6A C46U C66U A69G A70U C71U,-0.363
